Test results from ChEMBL document CHEMBL3861962 (Eur J Med Chem, 2016).

Legend:
[1] = Retention time of the compound; format: physicochemical
[2] = Drug level in human liver microsomes treated with bosentan at 5 uM in presence of NADPH after 30 mins by LC-MS/MS analysis; format: ADME; conditions: 0.5 h
How it was run: (§1)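 Substrate at 5 μM final in 100 mM potassium phosphate, pH 7.4, incubated with human liver microsomes or baculovirus-expressed recombinant CYP3A4, 2D6 or 2C9. Reaction started with 1 mM NADPH and run 0, 15 and 30 min at 37 °C. Stopped with ice-cold acetonitrile containing labetalol internal standard, then centrifuged. Supernatant analysed by LC-MS/MS on a C18 column at 40 °C. Blank was enzyme without substrate.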

Cytochrome P450 3A4 [3] = biological target: T1, Cytochrome P450 3A4 (Homo sapiens, UniProt P08684); experiment: Drug level assessed as human recombinant CYP3A4-mediated compound formation treated with bosentan at 5 uM in presence of NADPH after 30 mins by LC-MS/MS analysis; format: ADME; conditions: recombinant enzyme, 0.5 h; how it was run: as §1
T1 sequence (P08684 whole entry): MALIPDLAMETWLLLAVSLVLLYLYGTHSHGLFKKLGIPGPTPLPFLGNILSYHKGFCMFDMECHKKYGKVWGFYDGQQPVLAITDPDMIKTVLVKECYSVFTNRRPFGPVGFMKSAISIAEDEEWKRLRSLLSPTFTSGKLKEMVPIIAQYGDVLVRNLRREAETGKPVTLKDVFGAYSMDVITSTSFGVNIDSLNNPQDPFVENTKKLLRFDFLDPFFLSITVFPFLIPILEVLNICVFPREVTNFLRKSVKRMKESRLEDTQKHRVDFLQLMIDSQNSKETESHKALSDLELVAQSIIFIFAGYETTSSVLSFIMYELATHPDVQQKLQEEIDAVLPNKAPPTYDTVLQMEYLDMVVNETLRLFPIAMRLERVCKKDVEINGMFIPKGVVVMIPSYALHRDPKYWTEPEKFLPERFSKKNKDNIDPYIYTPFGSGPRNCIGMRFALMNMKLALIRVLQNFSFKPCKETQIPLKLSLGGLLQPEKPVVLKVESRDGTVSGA

Cytochrome P450 2D6 = Cytochrome P450 2D6 (Homo sapiens, UniProt P10635); experiment: Drug metabolism assessed as human recombinant CYP2D6-mediated metabolite formation by measuring parent compound remaining at 5 uM in presence of NADPH after 30 mins by LC-MS/MS analysis; format: ADME; conditions: recombinant enzyme, 0.5 h; how it was run: as §1
Chain of Cytochrome P450 2D6 (P10635 whole entry): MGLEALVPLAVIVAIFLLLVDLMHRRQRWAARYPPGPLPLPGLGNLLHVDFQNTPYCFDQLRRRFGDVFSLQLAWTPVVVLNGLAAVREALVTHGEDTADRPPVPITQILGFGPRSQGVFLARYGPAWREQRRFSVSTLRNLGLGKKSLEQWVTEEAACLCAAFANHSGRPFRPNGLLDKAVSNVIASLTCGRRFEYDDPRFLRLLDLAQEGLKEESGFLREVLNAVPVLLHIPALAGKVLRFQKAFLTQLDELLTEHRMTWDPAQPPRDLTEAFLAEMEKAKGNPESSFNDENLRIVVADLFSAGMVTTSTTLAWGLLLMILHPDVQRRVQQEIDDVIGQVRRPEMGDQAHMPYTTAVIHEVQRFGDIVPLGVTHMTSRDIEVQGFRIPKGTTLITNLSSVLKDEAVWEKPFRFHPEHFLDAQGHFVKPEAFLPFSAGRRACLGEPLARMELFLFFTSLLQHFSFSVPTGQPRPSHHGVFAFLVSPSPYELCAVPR

[4] = biological target: T2, Endothelin receptor type B (Homo sapiens) (UniProt P24530); experiment: Agonist activity at human recombinant ETB receptor expressed in CHOK1 cells assessed as induction of Ca2+ mobilization at 1 nM by fluorimetric method relative to control; format: functional, cell-based; conditions: CHO-K1
T2 sequence (whole entry): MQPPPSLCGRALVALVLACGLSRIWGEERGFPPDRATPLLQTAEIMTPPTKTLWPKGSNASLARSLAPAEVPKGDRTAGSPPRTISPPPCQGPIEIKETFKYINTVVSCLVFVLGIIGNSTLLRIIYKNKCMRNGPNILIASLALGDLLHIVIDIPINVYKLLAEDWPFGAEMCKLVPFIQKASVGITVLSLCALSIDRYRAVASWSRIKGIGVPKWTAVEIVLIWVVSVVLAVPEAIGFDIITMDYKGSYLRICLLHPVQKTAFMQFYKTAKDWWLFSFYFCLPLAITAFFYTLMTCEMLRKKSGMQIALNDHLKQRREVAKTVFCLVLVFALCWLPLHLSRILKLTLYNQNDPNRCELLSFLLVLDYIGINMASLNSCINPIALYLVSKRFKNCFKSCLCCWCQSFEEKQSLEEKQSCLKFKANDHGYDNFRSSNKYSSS
How it was run: (§2)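 ETB functional assay run by Cerep in human recombinant CHO-k1 cells at 22 °C with fluorimetric read-out. Test solutions were 1, 10, 100 and 1000 nM. Agonist response is given as % of the control response to 100 nM endothelin-1. For antagonist mode, inhibition is given as % of the control endothelin-1 agonist response, with BQ-788 as reference antagonist.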

[5] = biological target: T2, Endothelin receptor type B (Homo sapiens); experiment: Agonist activity at human recombinant ETB receptor expressed in CHOK1 cells assessed as induction of Ca2+ mobilization at 10 nM by fluorimetric method relative to control; format: functional, cell-based; conditions: CHO-K1; how it was run: as §2
[6] = biological target: T3, Endothelin-1 receptor (Homo sapiens) (UniProt P25101); experiment: Antagonist activity at ETA receptor in human SKNMC cells assessed as inhibition of endothelin-1-mediated Ca2+ mobilization at 100 nM by fluorimetric method relative to control; format: functional, cell-based; conditions: SK-N-MC
T3 sequence (whole entry): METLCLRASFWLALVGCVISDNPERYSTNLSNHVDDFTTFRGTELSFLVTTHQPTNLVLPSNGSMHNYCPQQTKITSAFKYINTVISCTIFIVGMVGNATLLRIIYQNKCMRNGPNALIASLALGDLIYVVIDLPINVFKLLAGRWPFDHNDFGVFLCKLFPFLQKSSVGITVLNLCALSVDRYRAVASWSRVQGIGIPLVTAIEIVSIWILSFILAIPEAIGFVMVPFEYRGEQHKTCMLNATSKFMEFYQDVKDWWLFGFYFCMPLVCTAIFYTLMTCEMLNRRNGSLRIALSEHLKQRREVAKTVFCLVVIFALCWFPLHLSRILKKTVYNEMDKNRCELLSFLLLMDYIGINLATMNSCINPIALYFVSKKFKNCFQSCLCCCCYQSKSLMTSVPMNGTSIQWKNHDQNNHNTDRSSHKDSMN
How it was run: as §2, with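 “ETA” for “ETB”, “neuroblastoma SK-N-MC” for “recombinant CHO-k1”, “BQ-123” for “BQ-788”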

[7] = biological target: T3, Endothelin-1 receptor (Homo sapiens); experiment: Agonist activity at ETA receptor in human SKNMC cells assessed as induction of Ca2+ mobilization at 100 nM by fluorimetric method relative to control; format: functional, cell-based; conditions: SK-N-MC
How it was run: as §2, with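 “ETA” for “ETB”, “neuroblastoma SK-N-MC” for “recombinant CHO-k1”, “BQ-123” for “BQ-788”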

[8] = Drug metabolism in human liver microsomes assessed as formation of 4-(1,1,1,3,3,3-hexafluoro-2-hydroxypropan-2-yl)-N-(6-(2-hydroxyethoxy)-5-(2-hydroxyphenoxy)-2,2'-bipyrimidin-4-yl)benzenesulfonamide at 5 uM in presence of NADPH after 30 mins by LC-MS/MS analysis; format: ADME; conditions: 0.5 h; how it was run: as §1
Cytochrome P450 3A4 [9] = biological target: T1, Cytochrome P450 3A4; experiment: Drug level assessed as human recombinant CYP3A4-mediated compound formation treated with 4-(1,1,1,3,3,3-Hexafluoro-2-methoxypropan-2-yl)-N-(6-(2-hydroxyethoxy)-5-(2-methoxyphenoxy)-2,2'-bipyrimidin-4-yl)benzenesulfonamide at 5 uM in presence of NADPH after 30 mins by LC-MS/MS analysis; format: ADME; conditions: recombinant enzyme, 0.5 h; how it was run: as §1
Cytochrome P450 3A4 [10] = biological target: T1, Cytochrome P450 3A4; experiment: Drug metabolism assessed as human recombinant CYP3A4-mediated metabolite formation by measuring parent compound remaining at 5 uM in presence of NADPH after 30 mins by LC-MS/MS analysis; format: ADME; conditions: recombinant enzyme, 0.5 h; how it was run: as §1
[11] = biological target: T3, Endothelin-1 receptor (Homo sapiens); experiment: Antagonist activity at ETA receptor in human SKNMC cells assessed as inhibition of endothelin-1-mediated Ca2+ mobilization at 1 nM by fluorimetric method relative to control; format: functional, cell-based; conditions: SK-N-MC
How it was run: as §2, with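 “ETA” for “ETB”, “neuroblastoma SK-N-MC” for “recombinant CHO-k1”, “BQ-123” for “BQ-788”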

[12] = Metabolic stability in human liver microsomes assessed as parent compound remaining at 5 uM in presence of NADPH after 30 mins by LC-MS/MS analysis; format: ADME; conditions: read-out: Stability
How it was run: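 Pooled human liver microsomes in 100 mM potassium phosphate, pH 7.4, with test compound at 5 μM final. Reaction started with 1 mM NADPH (final) and run at 37 °C in a shaking water bath for 0, 15 and 30 min. Stopped with an equal volume of ice-cold acetonitrile containing 0.6 μM labetalol as internal standard. Protein was spun out and the supernatant analysed by LC-MS/MS. Blank had no compound.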

[13] = biological target: T3, Endothelin-1 receptor (Homo sapiens); experiment: Antagonist activity at ETA receptor in human SKNMC cells assessed as inhibition of endothelin-1-mediated Ca2+ mobilization at 10 nM by fluorimetric method relative to control; format: functional, cell-based; conditions: SK-N-MC
How it was run: as §2, with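 “ETA” for “ETB”, “neuroblastoma SK-N-MC” for “recombinant CHO-k1”, “BQ-123” for “BQ-788”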

[14] = biological target: T2, Endothelin receptor type B (Homo sapiens); experiment: Antagonist activity at human recombinant ETB expressed in CHOK1 cells assessed as inhibition of endothelin-1-mediated Ca2+ mobilization at 1 nM by fluorimetric method relative to control; format: functional, cell-based; conditions: CHO-K1; how it was run: as §2
[15] = Drug level in human liver microsomes treated with 4-(1,1,1,3,3,3-Hexafluoro-2-methoxypropan-2-yl)-N-(6-(2-hydroxyethoxy)-5-(2-methoxyphenoxy)-2,2'-bipyrimidin-4-yl)benzenesulfonamide at 5 uM in presence of NADPH after 30 mins by LC-MS/MS analysis; format: ADME; conditions: 0.5 h; how it was run: as §1
Cytochrome P450 3A4 [16] = biological target: T1, Cytochrome P450 3A4; experiment: Drug metabolism assessed as human recombinant CYP3A4-mediated formation of 4-(1,1,1,3,3,3-hexafluoro-2-hydroxypropan-2-yl)-N-(6-(2-hydroxyethoxy)-5-(2-hydroxyphenoxy)-2,2'-bipyrimidin-4-yl)benzenesulfonamide at 5 uM in presence of NADPH after 30 mins by LC-MS/MS analysis; format: ADME; conditions: recombinant enzyme, 0.5 h; how it was run: as §1
[17] = biological target: T2, Endothelin receptor type B (Homo sapiens); experiment: Antagonist activity at human recombinant ETB expressed in CHOK1 cells assessed as inhibition of endothelin-1-mediated Ca2+ mobilization at 10 nM by fluorimetric method relative to control; format: functional, cell-based; conditions: CHO-K1; how it was run: as §2
[18] = biological target: T2, Endothelin receptor type B (Homo sapiens); experiment: Antagonist activity at human recombinant ETB expressed in CHOK1 cells assessed as inhibition of endothelin-1-mediated Ca2+ mobilization at 100 nM by fluorimetric method relative to control; format: functional, cell-based; conditions: CHO-K1; how it was run: as §2
[19] = biological target: T3, Endothelin-1 receptor (Homo sapiens); experiment: Agonist activity at ETA receptor in human SKNMC cells assessed as induction of Ca2+ mobilization at 10 nM by fluorimetric method relative to control; format: functional, cell-based; conditions: SK-N-MC
How it was run: as §2, with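 “ETA” for “ETB”, “neuroblastoma SK-N-MC” for “recombinant CHO-k1”, “BQ-123” for “BQ-788”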

[20] = biological target: T3, Endothelin-1 receptor (Homo sapiens); experiment: Agonist activity at ETA receptor in human SKNMC cells assessed as induction of Ca2+ mobilization at 1 nM by fluorimetric method relative to control; format: functional, cell-based; conditions: SK-N-MC
How it was run: as §2, with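 “ETA” for “ETB”, “neuroblastoma SK-N-MC” for “recombinant CHO-k1”, “BQ-123” for “BQ-788”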

[21] = biological target: T2, Endothelin receptor type B (Homo sapiens); experiment: Agonist activity at human recombinant ETB receptor expressed in CHOK1 cells assessed as induction of Ca2+ mobilization at 100 nM by fluorimetric method relative to control; format: functional, cell-based; conditions: CHO-K1; how it was run: as §2
[22] = Cytotoxicity against CHOK1 cells assessed as decrease in cell viability after 24 hrs by MTT assay; format: toxicity, cell-based, Cricetulus griseus; conditions: Chinese hamster, CHO-K1 cells
How it was run: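 CHO-k1 cells grown in phenol-red-free DMEM/F-12 with 10% FBS, seeded at 20,000 cells/well and allowed to attach overnight. Exposure was 24 h to 0.1–200 μM, with DMSO as vehicle control. MTT at 1 mg/mL for 3 h at 37 °C, formazan dissolved in DMSO, absorbance read at 570 nm. Data given as % OD of vehicle control; IC50 taken from dose–response curve fits.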

Cytochrome P450 2C9 = Cytochrome P450 2C9 (Homo sapiens, UniProt P11712); experiment: Drug metabolism assessed as human recombinant CYP2C9-mediated metabolite formation by measuring parent compound remaining at 5 uM in presence of NADPH after 30 mins by LC-MS/MS analysis; format: ADME; conditions: recombinant enzyme, 0.5 h; how it was run: as §1
Chain of Cytochrome P450 2C9 (P11712 whole entry): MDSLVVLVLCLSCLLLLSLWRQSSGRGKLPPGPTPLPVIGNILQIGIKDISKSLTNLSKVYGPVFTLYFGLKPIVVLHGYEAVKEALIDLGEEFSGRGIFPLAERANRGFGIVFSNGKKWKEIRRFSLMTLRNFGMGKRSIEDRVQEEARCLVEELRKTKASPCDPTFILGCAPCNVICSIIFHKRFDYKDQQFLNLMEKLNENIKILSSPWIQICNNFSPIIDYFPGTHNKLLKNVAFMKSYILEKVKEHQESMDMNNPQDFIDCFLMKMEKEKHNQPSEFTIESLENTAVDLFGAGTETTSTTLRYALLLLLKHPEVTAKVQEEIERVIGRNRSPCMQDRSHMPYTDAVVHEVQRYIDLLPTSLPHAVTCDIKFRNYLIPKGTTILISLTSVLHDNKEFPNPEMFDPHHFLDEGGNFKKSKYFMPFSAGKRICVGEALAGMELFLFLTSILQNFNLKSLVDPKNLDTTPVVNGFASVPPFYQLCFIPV

Question: What does the source list for `CC(C)(CO)c1ccc(S(=O)(=O)Nc2nc(-c3ncccn3)nc(OCCO)c2Oc2ccccc2O)cc1`?
Answer: Retention_time [1]: 4.16 min; Drug metabolism [2]: Metabolite_Detected; Drug metabolism (Cytochrome P450 3A4 [3]): Metabolite_Detected

Question: Which Stability (Cytochrome P450 2D6) does the source give for `COc1ccccc1Oc1c(NS(=O)(=O)c2ccc(C(O)(C(F)(F)F)C(F)(F)F)cc2)nc(-c2ncccn2)nc1OCCO` here?
Answer: > 99%

Question: What about the Activity [4] of the same compound?
Answer: -1%

Question: And the Activity [5]?
Answer: -1%

Question: What about the inhibition [6] of the same compound?
Answer: -7%

Question: And the Activity [7]?
Answer: 0%

Question: What about the Retention_time [1] of the same compound?
Answer: 4.72 min

Question: And the Drug metabolism [8]?
Answer: Metabolite_Detected

Question: And the Drug metabolism (Cytochrome P450 3A4 [9])?
Answer: Metabolite_Detected

Question: What about the Stability (Cytochrome P450 3A4 [10]) of the same compound?
Answer: 72.8%

Question: What about the inhibition [11] of the same compound?
Answer: -9%

Question: And the remaining at 0.5 h, 5 µM [12]?
Answer: 90.1%

Question: What about the inhibition [13] of the same compound?
Answer: -5%

Question: What about the inhibition [14] of the same compound?
Answer: 12%

Question: What about the Drug metabolism [15] of the same compound?
Answer: Metabolite_Detected

Question: And the Drug metabolism (Cytochrome P450 3A4 [16])?
Answer: Metabolite_Detected

Question: And the inhibition [17]?
Answer: 11%

Question: And the inhibition [18]?
Answer: 14%

Question: What about the Activity [19] of the same compound?
Answer: 0%

Question: And the Activity [20]?
Answer: 0%

Question: What about the Activity [21] of the same compound?
Answer: -1%

Question: And the IC50 at 24 h [22]?
Answer: > 200 µM

Question: What about the Stability (Cytochrome P450 2C9) of the same compound?
Answer: 100%
